Screening results from PubChem BioAssay.
CHOP inh – inhibitors of CHOP induction in ER stress response; CHO-K1 CHOP-promoter luciferase, tunicamycin-induced, 15-18 h; inhibition, % at 10 µM; hit rate 3.8% among 220,000;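 active means compounds that reduced the stress-induced luciferase reporter signal by more than about 70% of percent inhibition, limit read from the data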;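 further: 0% = tunicamycin plus vehicle and 100% = wells without tunicamycin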
MDM2 E3 inh – Mdm2 E3 ligase (human) inhibition | Q00987 | cell-based MDM2 ubiquitination luciferase reporter, 2 h; 0 = plate control, 100 = twice control, blank-subtracted | signal enhancement, % at 5 µM | hit rate 0.11% among 210,000;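 active means signal enhancement of 30% or more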;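 further: luminescence tracks abundance of the self-degrading MDM2-luciferase fusion protein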
Target sequence (Q00987 whole entry, looked up, the tested form may be a part): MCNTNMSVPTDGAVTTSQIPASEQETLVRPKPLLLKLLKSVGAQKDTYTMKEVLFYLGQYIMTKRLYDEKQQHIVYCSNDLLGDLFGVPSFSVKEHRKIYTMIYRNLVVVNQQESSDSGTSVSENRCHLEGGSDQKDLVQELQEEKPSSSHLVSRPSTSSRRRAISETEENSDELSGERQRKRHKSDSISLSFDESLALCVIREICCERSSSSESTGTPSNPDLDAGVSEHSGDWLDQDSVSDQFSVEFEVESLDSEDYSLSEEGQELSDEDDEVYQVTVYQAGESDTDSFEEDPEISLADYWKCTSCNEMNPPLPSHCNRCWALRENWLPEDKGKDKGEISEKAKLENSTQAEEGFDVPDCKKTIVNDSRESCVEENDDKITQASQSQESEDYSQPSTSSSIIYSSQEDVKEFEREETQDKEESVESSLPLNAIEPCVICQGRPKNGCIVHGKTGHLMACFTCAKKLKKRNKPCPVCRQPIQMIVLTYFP
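test system = mammalian cells stably expressing self-ubiquitinating, self-degrading MDM2 E3–luciferase fusion | quantity = 2000 cells/well | incubation = cell settling 4 h, compound treatment 2 h, both 37 °C | signal = luminescence with SteadyLite reagent, 15 min at room temperature | evaluation = % enhancement relative to plate controls after blank subtraction | benchmarks = plate controls and plate blanks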
S1P3 antagonist – S1P3 (human) receptor antagonism. inhibition, % at 4.98 µM. hit rate 0.27% among 170,000. CHO S1P3 NFAT-BLA reporter, FRET fluorescence, antagonist mode. Q99500. AID 485;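 active means inhibition above the plate cutoff, the mean inhibition of test wells on that plate plus 3 SD, cut at about 28% in these data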;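 further: cells challenged with S1P at its EC80 of 0.8 µM; blue over green emission ratio from cleaved BLA substrate after 4 h stimulation; 0% = S1P-stimulated wells and 100% = unstimulated DMSO-only wells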
Hsp70 activator – transcriptional activators of Hsp70; HeLa Hsp70 promoter luciferase reporter, luminescence; scaled: vehicle 0, proteasome-inhibitor control 100%; activation, % at 10 µM; hit rate 0.04% among 200,000; AID 1203;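 active means activation above the mean across all tested compounds plus 3 SD, cutoff set per campaign, cut at about 5.5% in these data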;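 further: 100% = MG132 at 30 µM as the positive control and 0% = DMSO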
An asterisk follows results filed as active; · = no result shown. Hits are enriched below; roughly 4% of the tested compounds scored in any of these assays.

SMILES	CHOP inh	MDM2 E3 inh	S1P3 antagonist	Hsp70 activator
CCCN(CCC)S(=O)(=O)c1ccc(C(=O)Nc2nnc(-c3cccc(OC)c3)o2)cc1	92*	1	17	0
COc1cccc2cc(/C(=N/O)c3ccccc3)oc12	-6	-6	-14	0
CC1=NN(C(C#N)c2c(C)nn(Cc3ccccc3)c2C)C(C)(C)C1 (stereo unspecified)	0	-10	-26	1
Cn1c(=O)c2c(SCc3ccccn3)nc(CC(C)(C)C)nc2n(C)c1=O	74*	3	·	0
N#C/C(=C\c1ccccc1)C(=O)OCC(=O)N1CCCC1	-5	-7	-8	0
Cc1cc(C)n(-c2nnc(NC(C)(C)C)nn2)n1	-17	-7	6	0
COc1ccccc1CCNCc1ccc(OC)c(OCc2ccccc2)c1	82*	3	·	-1
COc1ccc(C)cc1S(=O)(=O)N(CC(=O)Nc1cccc([N+](=O)[O-])c1)c1ccc(C)c(C)c1	-30	-9	3	0
O=C(Nc1nc2c(s1)CCCC2)c1cc(-c2ccncc2)nc2ccccc12	63	-9	-9	0
COc1cccc(-n2nnc3c(=O)n(CC(=O)Nc4cc(C)on4)cnc32)c1	13	-28	-4	0
CC(NC(=O)c1ccc(OC2CCN(Cc3ccccn3)CC2)cc1)c1ccccc1 (stereo unspecified)	31	4	-15	0
COc1cccc(-c2nnc3sc(C4CCCCC4)nn23)c1	74*	-38	·	-1
CC(=O)Nc1ccc(S(=O)(=O)N(C)c2ccc(OCC(=O)OCC(=O)NCc3ccco3)cc2)cc1	-4	·	18	·
Cc1nc2c(cnn2-c2ccccc2Cl)c(=O)n1-c1ccc(N2CCC(C)CC2)cc1	77*	-1	·	0
Cc1ccc2nc(SCC(=O)Nc3cc(C(C)(C)C)nn3-c3ccccc3)[nH]c2c1	72*	-8	4	0
O=C/C(=C\Nc1ccc(Br)cc1)c1nc2ccccc2o1	74*	-8	-1	0
O=C(NC(NC(=O)c1ccccc1)c1ccccc1)c1ccccc1	80*	-21	·	0
O=C(Nc1ccccc1)c1nn(-c2ccccc2)c(=O)cc1C(F)(F)F	73*	7	·	0
CCOC(=O)c1sc(NC(=O)CSc2n[nH]c(-c3ccncc3)n2)c(C#N)c1C	85*	-9	·	0
CCCCCCCn1c(=O)c(C(=O)OC)c(N)c2ccccc21	73*	-13	-2	·
COc1cccc2c(Cl)c(CC=C(Cl)Cl)c(C)nc12	87*	7	-4	0
Fc1ccc(OCc2nc(-c3ccncc3)n[nH]2)cc1	-1	-11	-15	0
Cc1ccccc1NC(=O)c1cc(C(=O)c2cc(Cl)ccc2O)cn(-c2ccccc2C)c1=O	70*	2	0	0
CC(C)(C)C1CCC(OC(=O)c2ccncc2)CC1 (stereo unspecified)	74*	-16	24	0
O=C(N/N=C\c1ccc(-c2cccc(Cl)c2)o1)C(=O)NC1CCCC1	45	1	6	0
SMILES	CHOP inh	MDM2 E3 inh	S1P3 antagonist	Hsp70 activator
COc1ccc(Br)cc1C(=O)Nc1ccc(C(=O)O)cc1	-5	-6	-12	0
Cc1ccc(S(=O)(=O)NC(C)(C)CN2CCc3ccccc3C2)cc1	19	-22	0	·
CCOC(=O)c1c(C)[nH]c(C(=O)N/N=C/c2cccc(OC)c2)c1C	-5	-5	-5	0
COc1cc(C#N)c(NC(=S)N2CCOCC2)cc1OC	7	-22	-19	0
O=C(/C=C/c1cccc(Br)c1)N1CCN(c2cccc(C(F)(F)F)c2)CC1	28	7	-1	0
CCCOc1ccc(OCCNC2CCCC2)cc1	-10	-9	·	0
CCSc1n[nH]c2nc3c(c(=O)n12)C1(CCCC1)Cc1ccccc1-3	88*	-7	·	0
Cc1ccc(Cl)cc1N1CCN(C(=O)c2cc3c(=O)n(C)c4ccccc4c3n2C)CC1	88*	-43	-24	0
Cc1nc(NC(=O)/C=C/c2ccccc2)sc1C(=O)Nc1ccc(Cl)cc1	88*	-28	·	0
Cn1cccc1C(=O)NC(=O)COC(=O)CC12CC3CC(CC(C3)C1)C2	80*	-17	·	0
O=C(Nc1nnc(-c2cccs2)o1)c1cccc(Oc2ccccc2)c1	84*	-23	-32	0
CC(C)c1ccccc1OCCNS(C)(=O)=O	11	-12	-5	0
